Data reported in ChEMBL document CHEMBL1933039, “6-alkylsalicylates are selective Tip60 inhibitors and target the acetyl-CoA binding site” (Eur J Med Chem, 2012).
The source made the active and inactive calls. The calls are words filed in the database; no cut-off is given here.

Legend:
[1] = target: Histone acetyltransferase KAT5 (Homo sapiens) (UniProt Q92993); test: Inhibition of Tip60-mediated histone H3 acetylation in human HeLa nuclear extracts at 50 uM after 15 mins by ELISA
Summary of the method: (§1)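 HeLa nuclear extract (Dignam method) at 2.5 µg/mL final protein as enzyme source. Biotinylated H3 (aa 1–21) or H4 (aa 2–24) peptide immobilized on streptavidin. Reaction run 15 min in 50 mM HEPES pH 7.4, 0.01% Triton X-100, 0.1 mM EDTA, BSA, 1 mM DTT. Anti-acetyl-lysine ELISA readout. Triplicates, normalized to no-inhibitor and no-enzyme controls.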

[2] = target: Histone acetyltransferase KAT5 (Homo sapiens) (UniProt Q92993); test: Inhibition of Tip60-mediated histone H3 acetylation in human HeLa nuclear extracts at 200 uM after 15 mins by ELISA; summary of the method: as §1
[3] = target: Histone acetyltransferase KAT2B (Homo sapiens) (UniProt Q92831); test: Inhibition of human recombinant His-tagged PCAF HAT domain expressed in Escherichia coli BL21(DE3) cells using [14C][…] and histone H3 as substrate at 200 uM after 5 mins by scintillation counting
[4] = target: Histone acetyltransferase KAT5 (Homo sapiens) (UniProt Q92993); test: Inhibition of Tip60-mediated histone H4 acetylation in human HeLa nuclear extracts at 200 uM after 15 mins by ELISA; summary of the method: as §1
[5] = target: Histone acetyltransferase p300 (Homo sapiens) (UniProt Q09472); test: Inhibition of human recombinant His-tagged p300 HAT domain expressed in Escherichia coli BL21(DE3) cells using [14C][…] and histone H4 as substrate at 200 uM after 5 mins by scintillation counting
Summary of the method: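 Single-point screen at 200 µM inhibitor: 5 nM p300, 10 µM [14C]Ac-CoA, 100 µM H4-20 peptide in 50 mM HEPES pH 8.0, EDTA, BSA, DTT, Triton X-100, 2% DMSO, 30 °C. Enzyme-initiated after 5 min equilibration. Radioactivity on P81 paper counted. No-enzyme background subtracted.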

[6] = target: Histone acetyltransferase KAT5 (Homo sapiens) (UniProt Q92993); test: Inhibition of His-tagged human recombinant Tip60 expressed in Escherichia coli BL21(DE3) cells using [14C][…] and histone H4 as substrate at 200 uM after 5 mins by scintillation counting
Summary of the method: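 Single-point screen at 200 µM inhibitor: 100 nM Tip60, 10 µM [14C]Ac-CoA, 100 µM H4-20 peptide in 50 mM HEPES pH 8.0, 0.1 mM EDTA, BSA, 1 mM DTT, 0.1% Triton X-100, 2% DMSO. Components equilibrated 5 min at 30 °C before enzyme start. Products spotted on P81 paper, washed with bicarbonate, counted by scintillation. No-enzyme background subtracted.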

[7] = target: Histone acetyltransferase KAT5 (Homo sapiens) (UniProt Q92993); test: Inhibition of Tip60-mediated histone H4 acetylation in human HeLa nuclear extracts at 50 uM after 15 mins by ELISA; summary of the method: as §1
[8] = target: Histone acetyltransferase KAT5 (Homo sapiens) (UniProt Q92993)
[9] = target: T1, Histone acetyltransferase KAT8 (Homo sapiens, UniProt Q9H7Z6); test: Inhibition of human MOF expressed in Escherichia coli BL21(DE3) cells using [14C]AC-CoA and histone H4 as substrate after 5 mins by scintillation counting
T1 sequence (Q9H7Z6 whole entry): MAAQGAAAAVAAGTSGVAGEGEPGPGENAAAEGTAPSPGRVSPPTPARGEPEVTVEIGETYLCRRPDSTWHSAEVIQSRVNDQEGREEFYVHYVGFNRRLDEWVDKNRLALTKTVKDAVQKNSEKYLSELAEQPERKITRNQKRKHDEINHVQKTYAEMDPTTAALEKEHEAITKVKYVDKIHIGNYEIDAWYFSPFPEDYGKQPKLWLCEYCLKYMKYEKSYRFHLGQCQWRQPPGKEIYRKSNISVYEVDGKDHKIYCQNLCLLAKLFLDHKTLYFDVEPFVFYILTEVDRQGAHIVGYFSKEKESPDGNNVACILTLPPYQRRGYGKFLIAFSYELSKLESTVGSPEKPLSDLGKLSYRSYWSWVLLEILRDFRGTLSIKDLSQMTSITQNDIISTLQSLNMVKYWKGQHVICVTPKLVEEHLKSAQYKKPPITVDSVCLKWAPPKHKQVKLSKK

[10] = target: Histone acetyltransferase KAT5 (Homo sapiens) (UniProt Q92993); remark: listed apart in the source
[11] = target: Histone acetyltransferase p300 (Homo sapiens) (UniProt Q09472); test: Inhibition of human recombinant His-tagged p300 HAT domain expressed in Escherichia coli BL21(DE3) cells using [14C][…] and histone H4 as substrate at >200 uM after 5 mins by scintillation counting
[12] = target: Histone acetyltransferase KAT5 (Rattus norvegicus) (UniProt Q99MK2); test: Inhibition of Tip60-mediated histone H3 acetylation in rat brain extracts at 30 uM after 15 mins by ELISA
[13] = target: Histone acetyltransferase KAT2B (Homo sapiens) (UniProt Q92831); test: Inhibition of human recombinant His-tagged PCAF HAT domain expressed in Escherichia coli BL21(DE3) cells using [14C][…] and histone H3 as substrate at >200 uM after 3.5 mins by scintillation counting
[14] = target: Histone acetyltransferase KAT5 (Rattus norvegicus) (UniProt Q99MK2); test: Inhibition of Tip60-mediated histone H3 acetylation in rat brain extracts at 30 uM after 15 mins by ELISA; format: tissue-based
Summary of the method: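 Rat brain-region nuclear extracts (Dignam method) at 40 µg/mL final protein. Inhibitor at 30 µM. Histone peptide immobilized via streptavidin, 15 min reaction in HEPES pH 7.4 buffer, anti-acetyl-lysine ELISA. Triplicates for each of two animals. Blank values subtracted.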

Sequence of Histone acetyltransferase KAT5 (Rattus norvegicus) (Q99MK2 whole entry, the tested form may be a part): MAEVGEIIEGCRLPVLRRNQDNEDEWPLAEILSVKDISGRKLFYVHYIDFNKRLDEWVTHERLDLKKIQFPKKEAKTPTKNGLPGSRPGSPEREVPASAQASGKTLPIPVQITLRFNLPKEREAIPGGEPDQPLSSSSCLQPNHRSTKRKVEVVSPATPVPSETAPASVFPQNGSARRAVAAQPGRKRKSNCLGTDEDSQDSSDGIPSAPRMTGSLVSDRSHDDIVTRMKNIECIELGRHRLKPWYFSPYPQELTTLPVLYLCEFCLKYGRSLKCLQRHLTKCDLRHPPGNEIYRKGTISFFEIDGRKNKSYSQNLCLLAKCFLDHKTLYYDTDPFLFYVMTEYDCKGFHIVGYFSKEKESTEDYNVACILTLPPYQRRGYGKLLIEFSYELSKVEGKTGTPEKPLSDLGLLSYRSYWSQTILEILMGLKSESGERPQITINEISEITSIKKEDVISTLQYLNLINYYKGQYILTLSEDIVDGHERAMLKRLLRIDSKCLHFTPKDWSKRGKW
Sequence of Histone acetyltransferase KAT2B (Homo sapiens) (Q92831 whole entry, looked up, the tested form may be a part): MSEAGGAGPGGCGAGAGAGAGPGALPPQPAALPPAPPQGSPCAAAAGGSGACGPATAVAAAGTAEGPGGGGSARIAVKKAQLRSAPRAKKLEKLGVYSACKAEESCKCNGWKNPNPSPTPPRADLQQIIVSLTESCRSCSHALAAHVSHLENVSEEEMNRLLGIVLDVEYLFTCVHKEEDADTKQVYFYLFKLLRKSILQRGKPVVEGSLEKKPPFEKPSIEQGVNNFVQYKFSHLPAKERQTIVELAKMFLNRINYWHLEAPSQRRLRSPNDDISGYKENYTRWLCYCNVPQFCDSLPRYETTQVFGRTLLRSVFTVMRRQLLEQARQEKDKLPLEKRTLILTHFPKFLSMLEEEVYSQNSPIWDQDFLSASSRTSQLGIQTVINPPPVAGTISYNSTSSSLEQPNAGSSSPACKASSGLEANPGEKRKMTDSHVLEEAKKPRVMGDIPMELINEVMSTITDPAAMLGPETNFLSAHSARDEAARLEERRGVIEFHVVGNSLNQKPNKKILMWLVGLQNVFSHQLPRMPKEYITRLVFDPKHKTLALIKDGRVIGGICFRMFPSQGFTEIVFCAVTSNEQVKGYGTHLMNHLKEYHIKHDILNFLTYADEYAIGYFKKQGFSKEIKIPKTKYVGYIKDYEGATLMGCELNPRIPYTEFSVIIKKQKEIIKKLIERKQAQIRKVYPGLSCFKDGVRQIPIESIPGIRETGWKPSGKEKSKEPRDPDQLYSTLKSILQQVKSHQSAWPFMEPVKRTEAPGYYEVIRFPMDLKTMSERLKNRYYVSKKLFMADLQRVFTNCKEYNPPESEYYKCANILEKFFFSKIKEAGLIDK
Sequence of Histone acetyltransferase p300 (Homo sapiens) (Q09472 whole entry, the tested form may be a part): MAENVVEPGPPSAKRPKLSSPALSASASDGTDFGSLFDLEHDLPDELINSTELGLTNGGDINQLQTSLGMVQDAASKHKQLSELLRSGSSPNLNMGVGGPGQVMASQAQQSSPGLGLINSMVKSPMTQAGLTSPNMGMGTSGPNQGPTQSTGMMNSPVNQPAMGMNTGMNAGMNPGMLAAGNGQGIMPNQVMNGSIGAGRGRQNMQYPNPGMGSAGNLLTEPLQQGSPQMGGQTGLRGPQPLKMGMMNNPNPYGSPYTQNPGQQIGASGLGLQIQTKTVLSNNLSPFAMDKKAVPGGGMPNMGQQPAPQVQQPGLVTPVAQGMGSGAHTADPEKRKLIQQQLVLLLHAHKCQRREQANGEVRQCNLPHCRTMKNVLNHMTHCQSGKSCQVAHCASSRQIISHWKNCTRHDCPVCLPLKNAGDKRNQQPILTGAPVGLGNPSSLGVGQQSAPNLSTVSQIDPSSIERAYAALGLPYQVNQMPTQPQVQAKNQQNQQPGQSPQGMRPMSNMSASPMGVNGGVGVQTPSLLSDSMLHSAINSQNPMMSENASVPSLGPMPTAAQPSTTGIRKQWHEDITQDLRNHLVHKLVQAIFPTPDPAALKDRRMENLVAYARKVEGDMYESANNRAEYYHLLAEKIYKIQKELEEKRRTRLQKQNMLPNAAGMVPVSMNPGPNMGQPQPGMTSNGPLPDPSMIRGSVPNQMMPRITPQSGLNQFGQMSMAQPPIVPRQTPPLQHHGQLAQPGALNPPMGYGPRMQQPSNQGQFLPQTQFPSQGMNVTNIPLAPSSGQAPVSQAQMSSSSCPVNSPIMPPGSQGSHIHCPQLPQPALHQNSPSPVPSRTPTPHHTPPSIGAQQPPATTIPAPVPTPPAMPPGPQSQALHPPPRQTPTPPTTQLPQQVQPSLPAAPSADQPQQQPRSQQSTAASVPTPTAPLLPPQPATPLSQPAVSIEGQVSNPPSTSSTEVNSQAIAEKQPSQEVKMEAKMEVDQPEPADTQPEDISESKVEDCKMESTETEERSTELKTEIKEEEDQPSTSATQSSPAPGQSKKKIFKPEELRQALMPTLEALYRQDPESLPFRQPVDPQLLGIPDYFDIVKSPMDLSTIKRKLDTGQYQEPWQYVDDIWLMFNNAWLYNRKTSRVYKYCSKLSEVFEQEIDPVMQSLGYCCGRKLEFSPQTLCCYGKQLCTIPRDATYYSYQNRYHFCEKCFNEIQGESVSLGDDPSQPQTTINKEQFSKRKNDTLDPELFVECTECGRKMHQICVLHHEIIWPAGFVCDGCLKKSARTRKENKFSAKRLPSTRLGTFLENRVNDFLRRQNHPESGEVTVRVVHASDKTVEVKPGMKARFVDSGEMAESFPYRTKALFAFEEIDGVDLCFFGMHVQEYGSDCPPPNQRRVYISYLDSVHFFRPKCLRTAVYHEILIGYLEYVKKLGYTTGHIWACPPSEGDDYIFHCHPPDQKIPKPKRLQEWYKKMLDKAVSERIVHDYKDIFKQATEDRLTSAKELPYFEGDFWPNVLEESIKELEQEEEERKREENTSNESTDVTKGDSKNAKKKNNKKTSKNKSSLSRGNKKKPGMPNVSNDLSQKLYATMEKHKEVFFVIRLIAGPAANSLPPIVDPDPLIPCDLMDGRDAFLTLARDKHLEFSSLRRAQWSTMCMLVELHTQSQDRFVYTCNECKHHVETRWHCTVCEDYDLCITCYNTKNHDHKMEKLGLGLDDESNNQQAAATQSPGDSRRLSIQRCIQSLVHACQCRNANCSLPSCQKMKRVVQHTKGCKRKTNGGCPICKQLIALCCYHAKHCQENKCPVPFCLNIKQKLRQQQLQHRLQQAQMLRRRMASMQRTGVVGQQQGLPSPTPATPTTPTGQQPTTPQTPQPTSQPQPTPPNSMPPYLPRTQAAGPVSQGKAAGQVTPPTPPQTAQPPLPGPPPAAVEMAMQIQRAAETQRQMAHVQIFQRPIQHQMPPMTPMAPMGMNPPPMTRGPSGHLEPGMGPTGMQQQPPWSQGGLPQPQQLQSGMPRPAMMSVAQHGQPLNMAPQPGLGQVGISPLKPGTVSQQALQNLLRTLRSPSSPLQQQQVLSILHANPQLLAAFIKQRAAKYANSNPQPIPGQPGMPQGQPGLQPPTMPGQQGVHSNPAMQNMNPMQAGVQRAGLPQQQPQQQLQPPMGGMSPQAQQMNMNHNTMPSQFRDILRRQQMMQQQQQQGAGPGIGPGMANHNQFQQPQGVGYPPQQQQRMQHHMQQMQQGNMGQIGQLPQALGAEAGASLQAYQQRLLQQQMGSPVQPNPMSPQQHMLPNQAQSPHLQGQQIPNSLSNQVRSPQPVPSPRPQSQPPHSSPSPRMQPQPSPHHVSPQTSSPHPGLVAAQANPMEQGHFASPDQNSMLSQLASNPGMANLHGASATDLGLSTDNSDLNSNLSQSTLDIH
Sequence of Histone acetyltransferase KAT5 (Homo sapiens) (Q92993 whole entry, looked up, the tested form may be a part): as the sequence (Q99MK2 whole entry, the tested form may be a part) above, with S175A counted along it

SMILES | inhibition [1] | inhibition [2] | inhibition [3] | inhibition [4] | inhibition [5] | inhibition [6] | inhibition [7] | further results
CC(C)CCCC(C)CCOc1ccc(CCc2cccc(O)c2C(=O)O)cc1 (stereo unspecified) | Active | > 50% | < 35% | > 50% | < 35% | > 76% | – | –
CCCCCCCCCCc1cccc(O)c1C(=O)O | Active | > 50% | < 35% | > 50% | < 35% | > 76% | Active | –
CCCCCCCCCCc1cc(O)cc(O)c1C(=O)O | – | > 50% | < 35% | > 50% | < 35% | > 76% | – | –
CCCCCOc1ccc(CCc2cccc(O)c2C(=O)O)cc1C(C)=O | – | > 50% | < 35% | > 50% | < 35% | > 76% | – | –
CCCCCCCCCCCCCCOc1ccc(CCc2cccc(O)c2C(=O)O)cc1 | – | > 50% | – | > 50% | – | – | Active | –
CCCCCCCc1ccc(CCc2cc(O)cc(O)c2C(=O)O)cc1 | Active | – | – | – | – | – | – | –
COCCOc1ccc(CCc2cccc(O)c2C(=O)O)cc1 | – | – | – | – | – | Active | – | –
CCCCCOc1ccc(/C=C\c2cccc(O)c2C(=O)O)cc1 | – | > 50% | – | > 50% | – | – | Active | –
CCCCCOc1ccc(CCc2cccc(O)c2C(=O)O)cc1 | – | > 50% | – | > 50% | – | – | Active | –
CCCCCCCCCCCCCC#Cc1ccccc1C(=O)OC | – | > 50% | – | > 50% | – | – | – | –
CCCCCCCCCCCCCCCc1ccccc1C(=O)O | – | > 50% | – | > 50% | – | – | – | –
CCCCCOc1ccc(CCc2cccc(O)c2C(=O)O)cc1C(C)O (stereo unspecified) | – | – | – | – | – | Active | – | –
CCCCCCCOc1ccc(CCc2cccc(O)c2C(=O)O)cc1C(C)=O | Active | > 50% | – | > 50% | – | – | – | –
CCCCCCCc1ccc(CCc2cccc(O)c2C(=O)O)cc1 | Active | > 50% | < 35% | > 50% | < 35% | 88% | – | Kii [8]: 572 µM; IC50 [9]: 47 µM; Kii [10]: 78 µM; inhibition [11]: 30%; inhibition [12]: Active; inhibition [13]: 3%; inhibition [14]: Active
CCCCCCCCCCCCCCCc1cc(O)cc(O)c1C(=O)O | Active | > 50% | < 35% | > 50% | < 35% | > 76% | – | –
C=CC/C=C\C/C=C\CCCCCCCc1cccc(O)c1C(=O)O | Active | > 50% | < 20% | > 50% | < 20% | > 76% | Active | inhibition [11]: 40%; inhibition [12]: Active; inhibition [14]: Active
